ChEMBL document CHEMBL5532751, “Identification of chalcone analogues as anti-inflammatory agents through the regulation of NF-κB and JNK activation” (RSC Med Chem, 2024)
The source made the active and inactive calls. The rule behind the calls is not given here.

Tests used:
[1] = system: RAW264.7; assay: Antiinflammatory activity in LPS-induced mouse RAW264.7 cells assessed as inhibition of IL-6 release preincubated for 2 hrs followed by LPS stimulation for 24 hrs by ELISA method; type: functional, cell-based; conditions: for Activity: dose 2.5-40 µM, time 26.0 hrs
Method in brief: (§1)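 RAW264.7 macrophages pretreated 2 h with compound at 2.5, 5, 10, 20 and 40 μM, then LPS 1 μg mL−1 for 24 h. Cytokine in supernatant measured with commercial ELISA kits per the manufacturers' protocols. IC50 derived from the dose series. Mean ± SD.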

[2] = system: RAW264.7; assay: Antiinflammatory activity in LPS-induced mouse RAW264.7 cells assessed as downregulation of TNF-alpha mRNA expression level preincubated for 2 hrs followed by LPS stimulation for 6 hrs by RT-qPCR analysis; type: functional, cell-based; conditions: dose 5-20 µM, time 8.0 hrs
Method in brief: (§2)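 RAW264.7 cells pretreated 2 h with compound at 5, 10 or 20 μM or vehicle, then LPS 1 μg mL−1 for 6 h. Total RNA extracted and target mRNAs quantified by RT-qPCR, normalized to β-actin mRNA. Mean ± SD of three independent experiments.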

[3] = system: RAW264.7; assay: Antiinflammatory activity in LPS-induced mouse RAW264.7 cells assessed as downregulation of IL-1beta mRNA expression level preincubated for 2 hrs followed by LPS stimulation for 6 hrs by RT-qPCR analysis; type: functional, cell-based; conditions: dose 5-20 µM, time 8.0 hrs; method in brief: as §2
[4] = system: RAW264.7; assay: Cytotoxicity against mouse RAW264.7 cells assessed as cell survival at 20 uM incubated for 4 hrs by CCK-8 method; type: toxicity, cell-based; conditions: raw264.7, 4 h
Method in brief: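 RAW 264.7 cells seeded at 20 000 per well, grown 24 h at 37 °C, exposed to compound for 4 h. CCK-8 (WST-8) reagent then added for 50 min at 37 °C, absorbance read at 450 nm. Survival = (test − blank)/(untreated medium control − blank) × 100%, blank being medium without cells.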

[5] = system: RAW264.7; assay: Antiinflammatory activity in LPS-induced mouse RAW264.7 cells assessed as inhibition of TNF-alpha release preincubated for 2 hrs followed by LPS stimulation for 24 hrs by ELISA method; type: functional, cell-based; conditions: for Activity: dose 2.5-40 µM, time 26.0 hrs; method in brief: as §1
[6] = system: RAW264.7; assay: Antiinflammatory activity in LPS-induced mouse RAW264.7 cells assessed as downregulation of IL-6 mRNA expression level preincubated for 2 hrs followed by LPS stimulation for 6 hrs by RT-qPCR analysis; type: functional, cell-based; conditions: dose 5-20 µM, time 8.0 hrs; method in brief: as §2
[7] = system: RAW264.7; assay: Antiinflammatory activity in LPS-induced mouse RAW264.7 cells assessed as downregulation of iNOS mRNA expression level preincubated for 2 hrs followed by LPS stimulation for 6 hrs by RT-qPCR analysis; type: functional, cell-based; conditions: dose 5-20 µM, time 8.0 hrs; method in brief: as §2
[8] = system: RAW264.7; assay: Antiinflammatory activity in LPS-induced mouse RAW264.7 cells assessed as inhibition of PGE2 production preincubated for 2 hrs followed by LPS stimulation for 24 hrs by ELISA method; type: functional, cell-based
[9] = system: RAW264.7; assay: Inhibition of JNK signaling activation in LPS-induced mouse RAW264.7 cells assessed as downregulation of JNK phosphorylation preincubated for 2 hrs followed by LPS addition for 2 hrs by Western blot analysis; type: cell-based; conditions: dose 10-40 µM, time 4.0 hrs
Method in brief: (§3)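 RAW264.7 macrophages pretreated 2 h with vehicle (DMSO) or compound at 10, 20 or 40 μM, then LPS 1 μg mL−1 for 2 h. p-p65 and p-JNK detected by Western blot, normalized to β-actin and to total p65 or JNK. Optical density expressed as % of control; mean ± SEM of at least three independent experiments.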

[10] = system: RAW264.7; assay: Antiinflammatory activity in LPS-induced mouse RAW264.7 cells assessed as inhibition of IL-1beta release preincubated for 2 hrs followed by LPS stimulation for 24 hrs by ELISA method; type: functional, cell-based; conditions: for Activity: dose 2.5-40 µM, time 26.0 hrs; method in brief: as §1
[11] = system: RAW264.7; assay: Antiinflammatory activity in LPS-induced mouse RAW264.7 cells assessed as inhibition of iNOS activity preincubated for 2 hrs followed by LPS stimulation for 24 hrs by ELISA method; type: functional, cell-based
[12] = system: RAW264.7; assay: Antiinflammatory activity in LPS-induced mouse RAW264.7 cells assessed as decrease in iNOS protein level at 10 to 40 uM preincubated for 2 hrs followed by LPS stimulation for 24 hrs by Western blot analysis; type: functional, cell-based; conditions: dose 10-40 µM, time 26.0 hrs
Method in brief: (§4)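 RAW264.7 cells given compound at 10, 20 or 40 μM, then LPS (1 μg mL−1). Lysis in 1% Triton X-100 buffer with phosphatase and protease inhibitors, 30 min on ice. Protein quantified by BCA, run on 10% SDS-PAGE, transferred to PVDF. Primary antibody overnight at 4 °C, HRP secondary 2 h at room temperature, ECL detection. β-Actin as loading control. Mean ± SD, n = 3.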

[13] = system: RAW264.7; assay: Antiinflammatory activity in LPS-induced mouse RAW264.7 cells assessed as decrease in COX-2 protein level at 10 to 40 uM preincubated for 2 hrs followed by LPS stimulation for 24 hrs by Western blot analysis; type: functional, cell-based; conditions: dose 10-40 µM, time 26.0 hrs; method in brief: as §4
[14] = system: RAW264.7; assay: Antiinflammatory activity in LPS-induced mouse RAW264.7 cells assessed as downregulation of COX-2 mRNA expression level preincubated for 2 hrs followed by LPS stimulation for 6 hrs by RT-qPCR analysis; type: functional, cell-based; conditions: dose 5-20 µM, time 8.0 hrs; method in brief: as §2
[15] = system: RAW264.7; assay: Inhibition of NF-kB signaling activation in LPS-induced mouse RAW264.7 cells assessed as downregulation of p65 phosphorylation preincubated for 2 hrs followed by LPS addition for 2 hrs by Western blot analysis; type: cell-based; conditions: dose 10-40 µM, time 4.0 hrs; method in brief: as §3
[16] = system: RAW264.7; assay: Antiinflammatory activity in LPS-induced mouse RAW264.7 cells assessed as inhibition of NO production at 20 uM preincubated for 2 hrs followed by LPS stimulation for 24 hrs by Griess reagent based assay; type: functional, cell-based; conditions: time 26.0 hrs
Method in brief: (§5)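 Cells at 100 000 per well, grown 36 h in DMEM with 10% heat-inactivated FBS at 37 °C, 5% CO2. Pretreated 2 h with compound (20 μM in the screen), then LPS 1 μg mL−1 for 24 h. Supernatant mixed with Griess reagent, absorbance read at 540 nm, nitrite read from a sodium nitrite standard curve. Expressed as % of LPS control; ≥3 independent experiments, each in triplicate.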

[17] = system: RAW264.7; assay: Antiinflammatory activity in LPS-induced mouse RAW264.7 cells assessed as reduction in NO production at 20 uM preincubated for 2 hrs followed by LPS stimulation for 24 hrs by Griess reagent based assay; type: functional, cell-based; conditions: time 26.0 hrs; method in brief: as §5
[18] = system: RAW264.7; assay: Antiinflammatory activity in LPS-induced mouse RAW264.7 cells assessed as inhibition of NO production preincubated for 2 hrs followed by LPS stimulation for 24 hrs by Griess reagent based assay; type: functional, cell-based; method in brief: as §5
[19] = system: RAW264.7; assay: Inhibition of ROS production in LPS-induced mouse RAW264.7 cells preincubated for 2 hrs followed by LPS stimulation for 24 hrs by Real-time single cell multi-mode analyzer; type: functional, cell-based; conditions: dose 10-40 µM, time 26.0 hrs
Method in brief: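 Cells on confocal dishes at 100 000 per well for 36 h, pretreated 2 h with compound at 10, 20 or 40 μM, then LPS 1 μg mL−1 for 24 h. Loaded with 50 μM H2DCFDA in PBS for 30 min in the dark. ROS read per cell on a real-time single-cell multi-mode analyzer. Mean ± SD.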

Row | Structure (SMILES) | IC50 [1] | Activity [1] | Activity [2] | Activity [3] | Activity [4] | IC50 [5] | Activity [5] | Activity [6] | Activity [7] | IC50 [8] | inhibition [9] | IC50 [10] | Activity [10] | IC50 [11] | Activity [12] | Activity [13] | Activity [14] | inhibition [15] | Activity [16] | further results
1 | COc1ccc(C(=O)/C=C/c2cc(OC)c(OC)c(OC)c2)cc1OC | 2.1 µM | Dose-Dependent Effect | Dose-Dependent Effect | Dose-Dependent Effect | Non-Toxic | 7.9 µM | Dose-Dependent Effect | Dose-Dependent Effect | Dose-Dependent Effect | 4 µM | Dose-Dependent Effect | 12.3 µM | Dose-Dependent Effect | 4.6 µM | Active | Active | Dose-Dependent Effect | Dose-Dependent Effect | – | –
2 | COc1ccc(C(=O)CCc2ccc(OC)c(OC)c2)cc1 | – | – | – | – | – | – | – | – | – | – | – | – | – | – | – | – | – | – | inactive | –
3 | COc1ccc(/C=C/C(=O)c2cc(OC)c(OC)c(OC)c2)cc1OC | 8.4 µM | Dose-Dependent Effect | Dose-Dependent Effect | Dose-Dependent Effect | Non-Toxic | 7.1 µM | Dose-Dependent Effect | Dose-Dependent Effect | Dose-Dependent Effect | 9.5 µM | Dose-Dependent Effect | 10 µM | Dose-Dependent Effect | 11.9 µM | Active | Active | Dose-Dependent Effect | Dose-Dependent Effect | – | Activity [17]: Active; IC50 [18]: 7.6 µM; Activity ([18]; dose 2.5-40 µM, time 26.0 hrs): Dose-Dependent Effect; inhibition [19]: Dose-Dependent Effect
4 | COc1cc(CCC(=O)c2ccc(F)c(C)c2)cc(OC)c1OC | – | – | – | – | – | – | – | – | – | – | – | – | – | – | – | – | – | – | inactive | –
5 | COc1ccc(CCC(=O)c2ccc(O)cc2)c(OC)c1 | – | – | – | – | – | – | – | – | – | – | – | – | – | – | – | – | – | – | – | inhibition [16]: inactive
